According to paper PMC5508592 (The New England journal of medicine, 2016):
Where two headings read alike, the source gives them in different places.

How the values were obtained:
[1] = system: DhhCre;Nf1fl/fl model of neurofibromatosis type 1–related neurofibromas; settings: cited from earlier work
[2] = system: neurofibromatosis type 1–related plexiform neurofibromas; experiment: Response evaluation by volumetric MRI analysis of plexiform neurofibroma volume; type: in vivo, human
[3] = children with low-grade gliomas; cited from earlier work
[4] = Plasma pharmacokinetics of selumetinib in patients during cycle 1; type: in vivo, human
Summary of the method: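 Pediatric patients who consented received oral test compound capsules every 12 h, continuously in 28-day cycles, at 20, 25 or 30 mg per square meter (nomogram by body-surface area). Plasma was sampled in cycle 1 on day 1 before dosing and 0.5, 1, 2, 3, 5, 8, 10–12, 24 and 30–36 h after, and on day 27 before dosing. Parent and N-desmethyl metabolite were assayed; noncompartmental PK analysis.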

[5] = system: plexiform neurofibroma–related complications; experiment: Anecdotal report of amelioration of complications of plexiform neurofibroma; type: in vivo, human
[6] = type: in vivo
[7] = system: phosphorylated extracellular signal-regulated kinase (ERK); experiment: Pharmacodynamics in mouse tumor samples; settings: in vivo
plexiform neurofibromas = settings: 4 of 83 patients; phase 2 trial; cited from earlier work
[8] = 20-mg group, 7 patients with condition at baseline
[9] = 25-mg group, 3 patients with condition at baseline
[10] = 30-mg group, 3 patients with condition at baseline

O=C(NOC[C@H](O)CO)c1ccc(F)c(F)c1Nc1ccc(I)cc1F [PD0325901]
Effect on neurofibroma volume [1]: tumor shrinkage in the majority of mice

Cn1cnc2c(F)c(Nc3ccc(Br)cc3Cl)c(C(=O)NOCCO)cc21 [selumetinib]
Partial response, documented progressive disease at enrollment ([2]; 5 of 9 patients): 56% | Partial response, no previous volumetric data available at enrollment ([2]; 6 of 7 patients): 86% | Median time free of progression ([2]; 9 patients with confirmed tumor growth before enrollment, range, 23 to 46): 26 cycles | Confirmed partial response ([2]; 17 of the 24 patients, tumor volume decrease from baseline ≥20%): 71% | Median best response (range) ([2]; 20-mg group (N = 12)): −31 (−6 to −47) % volume change from baseline | Median time to best response (range) ([2]; 20-mg group (N = 12)): 22 (5 to 42) mo | Partial response ([2]; 20-mg group (N = 12), tumor volume decrease from baseline ≥20% for at least 4 weeks): 9 (75) no. (%) | No. with response, insufficient information on progression status at entry ([2]; 20-mg group, of 4 patients): 3 | No. with response, nonprogressive disease at trial entry ([2]; 20-mg group, of 4 patients): 4 | No. with response, progressive disease at trial entry ([2]; 20-mg group, of 4 patients): 2 | Median best response (range) ([2]; 25-mg group (N = 6)): −34 (−16 to −44) % volume change from baseline | Median time to best response (range) ([2]; 25-mg group (N = 6)): 18 (9 to 22) mo | Partial response ([2]; 25-mg group (N = 6), tumor volume decrease ≥20%): 5 (83) no. (%) | No. with response, insufficient information on progression status at entry ([2]; 25-mg group, of 2 patients): 2 | No. with response, progressive disease at trial entry ([2]; 25-mg group, of 4 patients): 3 | Median best response (range) ([2]; 30-mg group (N = 6)): −19 (−13 to −34) % volume change from baseline | Median time to best response (range) ([2]; 30-mg group (N = 6)): 8 (5 to 24) mo | Partial response ([2]; 30-mg group (N = 6), tumor volume decrease ≥20%): 3 (50) no. (%) | No. with response, insufficient information on progression status at entry ([2]; 30-mg group, of 1 patient): 1 | No. with response, progressive disease at trial entry ([2]; 30-mg group, of 1 patient): 0 | No. with response, nonprogressive disease at trial entry ([2]; 30-mg group, of 4 patients): 2 | Tumor volume reduction since reinitiation at a reduced dose ([2]; Patient 7 (30-mg group)): 25% | Increase in plexiform neurofibroma volume from baseline after drug interruption ([2]; Patient 7 (30-mg group), when selumetinib was restarted): 9.6% | Median change from baseline in plexiform neurofibroma volume (best response) ([2]; all 24 patients): −31% | Range of change from baseline in plexiform neurofibroma volume (best response) ([2]; all 24 patients): −5.8 to −47% | Median time to maximum response ([2]; all patients, range, 5 to 42): 20 cycles | Partial response, tumors assessed as stable at enrollment ([2]; in vivo): 2 of 2 | Patients with partial response who maintain their response status to date ([2]; in vivo): 15 of the 17 | Median duration of partial response ([2]; range, 6 to 42): 23 cycles | Disease progression (tumor volume increase from baseline of ≥20%) ([2]; to date): No patients have had disease progression | Maximum tolerated dose [3]: 25 mg per square meter | Drug exposure with increasing dose ([4]; 20 to 30 mg per square meter): less than dose-proportional | Selumetinib plasma concentrations versus N-desmethyl metabolite ([4]; plasma): exceeded those of the N-desmethyl metabolite at all time points | Absorption ([4]; plasma, cycle 1, 18 patients): absorbed rapidly | Motor dysfunction: no. of patients with improvement ([5]; 20-mg group, 3 patients with condition at baseline): 2 | Disfigurement: no. of patients with improvement [5, 8]: 2 | Pain: no. of patients with improvement [5, 8]: 4 | Motor dysfunction: no. of patients with improvement [5, 9]: 3 | Pain: no. of patients with improvement [5, 9]: 3 | Disfigurement: no. of patients with improvement ([5]; 25-mg group, 6 patients with condition at baseline): 3 | Motor dysfunction: no. of patients with improvement [5, 10]: 0 | Pain: no. of patients with improvement [5, 10]: 1 | Disfigurement: no. of patients with improvement ([5]; 30-mg group, 5 patients with condition at baseline): 0 | Tolerability of 30 mg per square meter relative to maximum tolerated dose ([6]; 30 mg per square meter twice daily): exceeded the maximum tolerated dose | Maximum tolerated dose ([6]; children, oral, every 12 hours, continuous dosing in 28-day cycles, approximately 60% of the recommended adult dose): 25 mg per square meter | Dose-limiting toxic effect: cellulitis ([6]; human, in vivo): Grade 3 (2 patients) | Dose-limiting toxic effect: decreased left ventricular ejection fraction ([6]; human, in vivo): Grade 3 (1 patient) | Dose-limiting toxic effect: rash ([6]; human, in vivo): Grade 3 (1 patient) | Dose-limiting toxic effect: urticaria ([6]; human, in vivo): Grade 3 (1 patient) | Dose-limiting toxic effects in later cycles: cellulitis ([6]; human, in vivo): 1 patient | Dose-limiting toxic effects in later cycles: creatine kinase elevation ([6]; human, in vivo): 4 patients | Dose-limiting toxic effects in later cycles: oral mucositis ([6]; human, in vivo): 3 patients | Left ventricular ejection fraction after decrease ([6]; human, in vivo): 50% | Serial ophthalmologic examinations ([6]; human, in vivo): no abnormalities, with the exception of a grade 1 asymptomatic cataract at cycle 16 in 1 patient | Severity of most selumetinib-related adverse events ([6]; human, in vivo): mild (grade 1) | Treatment stopped because of dose-limiting toxic effects ([6]; human, in vivo): 1 | Effect on height or weight ([6]; in vivo): No measurable effect | Reversibility of dose-limiting toxic effects ([6]; in vivo): reversible | Phosphorylated ERK in mouse tumor samples [7]: transient decrease

pegylated interferon alfa-2b
Patients with tumor volume decrease from baseline of at least 20% (plexiform neurofibromas): 5%
